In ChEMBL document CHEMBL1124329, “Synthesis of novel bifunctional chelators and their use in preparing monoclonal antibody conjugates for tumor targeting” (J Med Chem, 1989):
“And” between values parts separate entries of the source, which are not always exact repeats. Equal entries are not always repeated.

Assays:
Settings in all cases: in vivo, iv
Mus musculus [1] = test: Biodistribution of labeled B72.3-chelator conjugate(DTPA amide)s in Nude mice bearing LS174T tumors, in lungs, administered intravenously expressed as % of injected dose of indium-111 per gram of tissue; type: ADME, organism-based, Lung
Mus musculus [2] = test: Biodistribution of labeled B72.3-chelator conjugate (DTPA amide) in Nude mice bearing LS174T tumor (Ag+), administered intravenously expressed as % of injected dose of indium-111 per gram of tissue; type: ADME, organism-based
Mus musculus [3] = test: Biodistribution of labeled B72.3-chelator conjugate in Nude mice bearing LS174T tumors, in liver, administered intravenously expressed as % of injected dose of indium-111 per gram of tissue
Mus musculus [4] = test: Biodistribution of labeled B72.3-chelator conjugate(DTPA amide) in Nude mice bearing LS174T tumor (Ag+), administered intravenously expressed as % of injected dose of indium-111 per gram of tissue; type: ADME, organism-based
Mus musculus [5] = test: Biodistribution of labeled B72.3-chelator conjugate(DTPA amide) in Nude mice bearing LS174T tumor (Ag-), administered intravenously expressed as % of injected dose of indium-111 per gram of tissue; type: ADME, organism-based
Mus musculus [6] = test: Biodistribution of labeled B72.3-chelator conjugate(DTPA amide) in Nude mice bearing LS174T tumors, in blood, administered intravenously expressed as % of injected dose of indium-111 per gram of tissue; type: ADME, organism-based
Mus musculus [7] = test: Biodistribution of labeled B72.3-chelator conjugate (DTPA amide) in Nude mice bearing LS174T tumors, in blood, administered intravenously expressed as % of injected dose of indium-111 per gram of tissue; type: ADME, organism-based
Mus musculus [8] = test: Biodistribution of labeled B72.3-chelator conjugate(DTPA amide) in nude mice bearing LS174T tumors, in kidney, administered intravenously expressed as % of injected dose of indium-111 per gram of tissue; type: ADME, organism-based
Mus musculus [9] = test: Biodistribution of labeled B72.3-chelator conjugate(DTPA amide) in Nude mice bearing LS174T tumors, in spleen, administered intravenously expressed as % of injected dose of indium-111 per gram of tissue; type: ADME, organism-based
Mus musculus [10] = test: Biodistribution of labeled B72.3-chelator conjugate(DTPA isothiocynates) in Nude mice bearing LS174T tumors, in spleen, administered intravenously expressed as % of injected dose of indium-111 per gram of tissue; type: ADME, organism-based
Procedure, shortened: (§1)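 Female athymic nu/nu mice (BALB/c background) were given 5×10^6 A375 melanoma cells (antigen-negative) s.c. in the left flank, then 14 days later 1.25×10^6 LS174T colorectal cells (antigen-positive) in the right flank. After a further 7–14 days, with tumors at 100–500 mg, mice were randomized and given 2.0 μg indium-111-labeled B72.3 conjugate in saline i.v. by tail vein. At 48 h, tissues were weighed and gamma-counted, and activity was expressed as % of counted injectate per gram.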

Mus musculus [11] = test: Biodistribution of labeled B72.3-chelator conjugate (DTPA isothiocynates) in Nude mice bearing LS174T tumors, in blood, administered intravenously expressed as % of injected dose of indium-111 per gram of tissue; type: ADME, organism-based; procedure, shortened: as §1
Mus musculus [12] = test: Biodistribution of labeled B72.3-chelator conjugate(DTPA isothiocynates) in Nude mice bearing LS174T tumors, in lungs, administered intravenously expressed as % of injected dose of indium-111 per gram of tissue; type: ADME, organism-based, Lung; procedure, shortened: as §1
Mus musculus [13] = test: Biodistribution of labeled B72.3-chelator conjugate(DTPA isothiocynates) in Nude mice bearing LS174T tumor (Ag+), administered intravenously expressed as % of injected dose of indium-111 per gram of tissue; type: ADME, organism-based; procedure, shortened: as §1
Mus musculus [14] = test: Biodistribution of labeled B72.3-chelator conjugate(DTPA isothiocynates) in nude mice bearing LS174T tumors, in kidney, administered intravenously expressed as % of injected dose of indium-111 per gram of tissue; type: ADME, organism-based; procedure, shortened: as §1
Mus musculus [15] = test: Biodistribution of labeled B72.3-chelator conjugate(DTPA isothiocynates) in Nude mice bearing LS174T tumors, in liver, administered intravenously expressed as % of injected dose of indium-111 per gram of tissue; type: ADME, organism-based; procedure, shortened: as §1
Mus musculus [16] = test: Biodistribution of labeled B72.3-chelator conjugate(EDTA isothiocynates) in Nude mice bearing LS174T tumors, in liver, administered intravenously expressed as % of injected dose of indium-111 per gram of tissue; type: ADME, organism-based; procedure, shortened: as §1
Mus musculus [17] = test: Biodistribution of labeled B72.3-chelator conjugate(EDTA isothiocynates) in nude mice bearing LS174T tumors, in kidney, administered intravenously expressed as % of injected dose of indium-111 per gram of tissue; type: ADME, organism-based; procedure, shortened: as §1
Mus musculus [18] = test: Biodistribution of labeled B72.3-chelator conjugate(EDTA isothiocynates) in Nude mice bearing LS174T tumors, in lungs, administered intravenously expressed as % of injected dose of indium-111 per gram of tissue; type: ADME, organism-based, Lung; procedure, shortened: as §1
Mus musculus [19] = test: Biodistribution of labeled B72.3-chelator conjugate (EDTA isothiocynates) in Nude mice bearing LS174T tumors, in blood, administered intravenously expressed as % of injected dose of indium-111 per gram of tissue; type: ADME, organism-based; procedure, shortened: as §1
Mus musculus [20] = test: Biodistribution of labeled B72.3-chelator conjugatec in Nude mice bearing LS174T tumor (Ag+), administered intravenously expressed as % of injected dose of indium-111 per gram of tissue; type: ADME, organism-based
Mus musculus [21] = test: Biodistribution of labeled B72.3-chelator conjugate(EDTA isothiocynates) in Nude mice bearing LS174T tumors, in spleen, administered intravenously expressed as % of injected dose of indium-111 per gram of tissue; type: ADME, organism-based; procedure, shortened: as §1

Biodistribution (Mus musculus [1])	Biodistribution (Mus musculus [2])	Biodistribution (Mus musculus [3])	Biodistribution (Mus musculus [5])	Biodistribution (Mus musculus [6])	Biodistribution (Mus musculus [8])	Biodistribution (Mus musculus [9])	Structure (SMILES)	also measured
5.5%	21.1%	6.1%	5.2%	12.1%	5.9%	3.9%	O=C(O)CN(CCN(CC(=O)O)C(Cc1ccc(N=C=S)cc1)C(=O)O)CC(=O)O (stereo not given)	–
4.1%	19.5%	6.9%	4.1%	8.9%	2.3%	4%	O=C(O)CN(CCN(CC(=O)O)CC(=O)O)CCN(CC(=O)O)C(Cc1ccc(N=C=S)cc1)C(=O)O (stereo not given)	–

Continued, compound first:

Structure (SMILES)	Biodistribution (Mus musculus [1])	Biodistribution (Mus musculus [2])	Biodistribution (Mus musculus [3])	Biodistribution (Mus musculus [5])	Biodistribution (Mus musculus [6])	Biodistribution (Mus musculus [8])	Biodistribution (Mus musculus [9])	also measured
O=C(O)CN(CCN(CC(=O)O)CC(=O)O)CCN(CC(=O)O)CC(=O)O [PENTETIC ACID]	6.3% and 6.15%	18.97%	17.2% and 19.39%	6.23%	10.67%	17.14% and 12.64%	9.14% and 12.12%	Biodistribution (Mus musculus [4]): 42.22%; Biodistribution (Mus musculus [7]): 11.23%
Nc1ccc(CC(CN(CCN(CC(=O)O)CC(=O)O)CC(=O)O)N(CC(=O)O)CC(=O)O)cc1 (stereo not given)	–	–	–	–	–	–	–	Biodistribution (Mus musculus [10]): 5.03%; Biodistribution (Mus musculus [11]): 18.37%; Biodistribution (Mus musculus [12]): 9.94%; Biodistribution (Mus musculus [13]): 25.94%; Biodistribution (Mus musculus [14]): 8.99%; Biodistribution (Mus musculus [15]): 9.09%
Nc1ccc(CC(CN(CC(=O)O)CC(=O)O)N(CC(=O)O)CC(=O)O)cc1 (stereo not given)	–	–	–	–	–	–	–	Biodistribution (Mus musculus [16]): 14.26%; Biodistribution (Mus musculus [17]): 16.91%; Biodistribution (Mus musculus [18]): 9.19%; Biodistribution (Mus musculus [19]): 19.82%; Biodistribution (Mus musculus [20]): 20.82%; Biodistribution (Mus musculus [21]): 11.68%
